Assay results taken from PMC9827907 (Chemmedchem, 2022).
Like-named read-outs stand apart in the source and are kept apart here.

What was measured:
P. falciparum K1 = assay: 72-hour [3H]hypoxanthine incorporation assay, field adapted strain K1; assay type: cell-based; conditions: Plasmodium falciparum, K1, read-out: IC50, K1
How it was run: (§1)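 Intraerythrocytic asexual-stage activity was measured against field-adapted drug-resistant P. falciparum strains. The drug-sensitive NF54 strain served as the wild-type reference, and fold shift was taken relative to NF54. Chloroquine and artesunate were run as control drugs.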

P. falciparum 7G8 = assay: 72-hour [3H]hypoxanthine incorporation assay, field adapted strain 7G8; assay type: cell-based; conditions: Plasmodium falciparum, 7G8, read-out: IC50, 7G8
How it was run: as §1

P. falciparum TM90 C2b = assay: 72-hour [3H]hypoxanthine incorporation assay, field adapted strain TM90 C2b; assay type: cell-based; conditions: Plasmodium falciparum, TM90, read-out: IC50, TM90 C2b
How it was run: as §1

P. falciparum Cam3.I = assay: 72-hour [3H]hypoxanthine incorporation assay, field adapted strain Cam3.I; assay type: cell-based; conditions: Plasmodium falciparum, read-out: IC50, Cam3.I
How it was run: as §1

P. falciparum Dd2 = assay: 72-hour [3H]hypoxanthine incorporation assay, field adapted strain Dd2; assay type: cell-based; conditions: Plasmodium falciparum, DD2, read-out: IC50, Dd2
How it was run: as §1

P. falciparum 3D7 = assay: In vitro P. falciparum viability assay, 3D7 strain, 72-hour SYBR green; assay type: cell-based, Plasmodium falciparum; conditions: for IC50: Plasmodium falciparum, 3D7, 72 h, read-out: 3D7 IC50
How it was run: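 Asexual blood-stage growth inhibition was measured on the 3D7 strain with 72 h exposure to test compound. IC50 values are geometric mean ± SEM of at least two independent experiments.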

[1] = Metabolic stability study using human liver microsomes; assay type: in vitro ADME; conditions: pooled human liver microsomes
P. falciparum Dd2 (wt) = assay: In vitro intraerythrocytic antimalarial activity, Dd2; assay type: cell-based, Plasmodium falciparum
[2] = tested on: P. falciparum Dd2 (Pfpi4k); assay: In vitro intraerythrocytic antimalarial activity, lab adapted strain Dd2; assay type: cell-based, Plasmodium falciparum
How it was run: (§2)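 Intraerythrocytic asexual-stage activity was measured against laboratory resistant lines, with resistance mutations introduced into a Dd2 wild-type background. Fold shift was taken relative to Dd2 wild type. Strain-matched reference inhibitors were tested on Dd2 wild type and on the mutant lines. Values are means of at least two independent experiments.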

[3] = tested on: P. falciparum clone A3 (PfeEF2 Y719C); assay: 72 hour concentration-response assay, MMV692140-selected clone A3; assay type: cell-based, Plasmodium falciparum; conditions: vs parental Dd2-B2, Figure 3
How it was run: (§3)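 Drug-selected P. falciparum clones carry PfeEF2 point mutations in the chloroquine-resistant Dd2-B2 background and are compared with the parental Dd2-B2 clone. […] Each clone was tested against parent by unpaired t test with Welch's correction.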

[4] = tested on: P. falciparum clone D3 (PfeEF2 F770L); assay: 72 hour concentration-response assay, MMV692140-selected clone D3; assay type: cell-based, Plasmodium falciparum; conditions: IC50 vs Dd2-B2 parent
How it was run: as §3

[5] = tested on: P. falciparum clone G12 (PfeEF2 L507S); assay: 72 hour concentration-response assay, MMV692140-selected clone G12; assay type: cell-based, Plasmodium falciparum; conditions: vs parental Dd2-B2, Figure 3
How it was run: as §3

[6] = tested on: P. falciparum clone D6 (PfeEF2 Y186N); assay: 72 hour concentration-response assay, M5717-selected clone D6; assay type: cell-based, Plasmodium falciparum
How it was run: as §3

[7] = tested on: P. falciparum clone E5 (PfeEF2 E134D); assay: 72 hour concentration-response assay, M5717-selected clone E5; assay type: cell-based, Plasmodium falciparum
How it was run: as §3

[8] = tested on: P. falciparum clone F8 (PfeEF2 L775F); assay: 72 hour concentration-response assay, M5717-selected clone F8; assay type: cell-based, Plasmodium falciparum
How it was run: as §3

[9] = tested on: P. falciparum Dd2 (PfeEF2); assay: In vitro intraerythrocytic antimalarial activity, lab adapted strain Dd2; assay type: cell-based; conditions: Plasmodium falciparum, DD2, read-out: IC50, Dd2 (PfeEF2)
How it was run: as §2

[10] = tested on: P. falciparum Dd2 (Pfcytb); assay: as above; assay type: cell-based, Plasmodium falciparum
How it was run: as §2

[11] = tested on: P. falciparum Dd2 (Pfdhodh); assay: as above; assay type: cell-based, Plasmodium falciparum
How it was run: as §2

[12] = Plasmodium falciparum, DD2, read-out: IC50, Dd2 (wt)

CCN(CC)CCCC(C)Nc1ccnc2cc(Cl)ccc12 (centres unmarked) [Chloroquine] showed an IC50 (P. falciparum K1) of 200 nM, an IC50 (P. falciparum 7G8) of 80 nM and an IC50 (P. falciparum TM90 C2b) of 140 nM. The IC50 (P. falciparum Cam3.I) was 180 nM and the IC50 (P. falciparum Dd2) was 160 nM.
O=C(C1CCN(c2nnnn2C2CCCC2)CC1)N1CCCc2ccccc21 [Compound 28, (1-(1-cyclopentyl-1H-tetrazol-5-yl)piperidin-4-yl)(3,4-dihydroquinolin-1(2H)-yl)methanone] showed an IC50 (P. falciparum 3D7) of 3300 ± 480 nM and a microsomal CLint at 1 µM [1] of over 400 µL/min/mg.
Compound COc1ccc(-n2nnnc2N2CCC(C(=O)N3CCCc4c(Cl)cccc43)CC2)cc1 [Compound 31] has an IC50 (P. falciparum 3D7) of 700 ± 100 nM and a microsomal CLint at 1 µM [1] of over 400 µL/min/mg.
O=C(C1CCN(c2nnnn2C2CCCCC2)CC1)N1CCCc2ccccc21 [Compound 29] showed an IC50 (P. falciparum 3D7) of 3500 ± 20 nM and a microsomal CLint at 1 µM [1] of over 400 µL/min/mg.
COc1ccc(-n2nnnc2N2CCC(C(=O)N3CCCc4ccccc43)CC2)cc1 [Compound 7, (3,4-Dihydroquinolin-1(2H)-yl)(1-(1-(4-methoxyphenyl)-1H-tetrazol-5-yl)piperidin-4-yl)methanone] gave an IC50 (P. falciparum 3D7) of 900 ± 140 nM and a microsomal CLint at 1 µM [1] of 521 µL/min/mg.
For O=C(C1CCN(c2nnnn2-c2ccc(OC(F)(F)F)cc2)CC1)N1CCCc2ccccc21 [Compound 9], the IC50 (P. falciparum 3D7) was 5500 ± 860 nM.
With C[C@H]1[C@H](OC(=O)CCC(=O)O)O[C@@H]2O[C@@]3(C)CC[C@H]4[C@H](C)CC[C@@H]1[C@@]24OO3 [Artesunate] the IC50 (P. falciparum K1) was 2 nM, the IC50 (P. falciparum 7G8) was 2 nM and the IC50 (P. falciparum TM90 C2b) was 5 nM. It also gave an IC50 (P. falciparum Cam3.I) of 11 nM and an IC50 (P. falciparum Dd2) of 6 nM.
With CC(C)n1nnnc1N1CCC(C(=O)N2CCCc3ccccc32)CC1 [Compound 27, (3,4-Dihydroquinolin-1(2H)-yl)(1-(1-isopropyl-1H-tetrazol-5-yl)piperidin-4-yl)methanone] the IC50 (P. falciparum 3D7) was 5600 ± 920 nM and the microsomal CLint at 1 µM [1] was 135 µL/min/mg.
O=C(C1CCN(c2nnnn2-c2ccccc2)CC1)N1CCCc2cnccc21 [Compound 25, (3,4-Dihydro-1,6-naphthyridin-1(2H)-yl)(1-(1-phenyl-1H-tetrazol-5-yl)piperidin-4-yl)methanone] showed an IC50 (P. falciparum 3D7) of 10800 ± 650 nM.
In the case of O=C(C1CCN(c2nnnn2-c2ccccc2)CC1)N1CCCc2ccc(Cl)cc21 [Compound 23, (7-Chloro-3,4-dihydroquinolin-1(2H)-yl)(1-(1-phenyl-1H-tetrazol-5-yl)piperidin-4-yl)methanone], the IC50 (P. falciparum 3D7) is reported as over 25000 nM.
For CS(=O)(=O)c1ccc(-c2cnc(N)c(-c3ccc(C(F)(F)F)nc3)c2)cc1 [MMV390048], the IC50 (P. falciparum Dd2 (wt); [12]) was 21.2 nM, the IC50 ([2]; Plasmodium falciparum, DD2, read-out: IC50, Dd2 (Pfpi4k)) was 102 nM and the “fold shift, Dd2 (Pfpi4k)” value ([2]; vs Dd2 (wt)) was 4.8 fold.
In the case of O=C(C1CCN(c2nnnn2-c2ccc(N3CCCC3)cc2)CC1)N1CCCc2c(F)cccc21 [Compound 36, (5-fluoro-3,4-dihydroquinolin-1(2H)-yl)(1-(1-(4-(pyrrolidin-1-yl)phenyl)-1H-tetrazol-5-yl)piperidin-4-yl)methanone], the IC50 (P. falciparum 3D7) is reported as 66 ± 8 nM, the “improvement of antimalarial asexual blood stage in vitro potency” value (P. falciparum 3D7; relative to hit compound 2, 72-hour 3D7 assay) is reported as 30 fold and the microsomal CLint at 1 µM [1] is reported as over 400 µL/min/mg.
O=C(C1CCN(c2nnnn2-c2ccccc2)CC1)N1CCCc2cc(Cl)ccc21 [Compound 20, (6-Chloro-3,4-dihydroquinolin-1(2H)-yl)(1-(1-phenyl-1H-tetrazol-5-yl)piperidin-4-yl)methanone] gave an IC50 (P. falciparum 3D7) of over 25000 nM.
In the case of O=C(NCCN1CCCC1)c1cc(-c2ccc(CN3CCOCC3)cc2)nc2ccc(F)cc12 [Compound M5717], the “Cross resistance of compound 2-selected clone A3” value [3] is reported as “not cross‐resistant”, the “Fold shift, clone D3” value [4] is reported as 1.6 fold and the “Cross resistance of compound 2-selected clone G12” value [5] is reported as “not cross‐resistant”. The “Fold shift, clone D6” value ([6]; IC50 vs Dd2-B2 parent) was 14700x fold, the IC50 ([6]; Plasmodium falciparum, D6, 72 h, read-out: IC50, clone D6) was 3100 nM and the “Fold shift, clone E5” value ([7]; IC50 vs Dd2-B2 parent) was 27x fold. The IC50 ([7]; Plasmodium falciparum, 72 h, read-out: IC50, clone E5) was 5.8 nM, the “Fold shift, clone F8” value ([8]; IC50 vs Dd2-B2 parent) was 3100x fold and the IC50 ([8]; Plasmodium falciparum, 72 h, read-out: IC50, clone F8) was 660 nM. For the same compound, the IC50 (P. falciparum Dd2 (wt); [12]) was 2 nM and the IC50 [9] was 3100 nM.
Cc1ccccc1-n1nnnc1N1CCC(C(=O)N2CCCc3ccccc32)CC1 [Compound 8, (3,4-Dihydroquinolin-1(2H)-yl)(1-(1-(o-tolyl)-1H-tetrazol-5-yl)piperidin-4-yl)methanone] showed an IC50 (P. falciparum 3D7) of 1400 ± 20 nM.
In the case of COc1cc2[nH]c(C)c(-c3ccc(Oc4ccc(OC(F)(F)F)cc4)cc3)c(=O)c2cc1Cl [ELQ300], the IC50 (P. falciparum Dd2 (wt); read-out: IC50, Dd2 (wt), reference compounds) is reported as 19 nM, the IC50 ([10]; read-out: IC50, Dd2 (Pfcytb), reference compound) is reported as 254 nM and the “fold shift, Dd2 (Pfcytb)” value ([10]; vs Dd2 (wt)) is reported as 13 fold.
Work on N#Cc1ccc2c(c1)N(C(=O)C1CCN(c3nnnn3-c3ccccc3)CC1)CCC2 [Compound 22] yielded an IC50 (P. falciparum 3D7) of over 25000 nM.
For Cc1cc(Nc2ccc(S(F)(F)(F)(F)F)cc2)n2nc(C(C)(F)F)nc2n1 [DSM265], the IC50 (P. falciparum Dd2 (wt); [12]) was 8 nM, the IC50 ([11]; Plasmodium falciparum, DD2, read-out: IC50, Dd2 (Pfdhodh)) was 143 nM and the “fold shift, Dd2 (Pfdhodh)” value ([11]; vs Dd2 (wt)) was 18 fold.
Work on O=C(C1CCN(c2nnnn2-c2ccc(N3CCCC3)cc2)CC1)N1CCOc2c(Cl)cccc21 [Compound 34] yielded an IC50 (P. falciparum 3D7) of 1600 ± 81 nM and a microsomal CLint at 1 µM [1] of 296 µL/min/mg.
Work on O=C(C1CCN(c2nnnn2-c2ccc(F)cc2)CC1)N1CCOc2ccccc21 [Compound 30] yielded an IC50 (P. falciparum 3D7) of 8900 ± 1400 nM and a microsomal CLint at 1 µM [1] of 83 µL/min/mg.
O=C(C1CCN(c2nnnn2-c2ccccc2)CC1)N1CCCc2ncccc21 [Compound 24, (3,4-Dihydro-1,5-naphthyridin-1(2H)-yl)(1-(1-phenyl-1H-tetrazol-5-yl)piperidin-4-yl)methanone] showed an IC50 (P. falciparum 3D7) of 10200 ± 750 nM.
O=C(C1CCN(c2nnnn2-c2ccccc2)CC1)N1CCCc2c(Cl)cccc21 [Compound 17, (5-Chloro-3,4-dihydroquinolin-1(2H)-yl)(1-(1-phenyl-1H-tetrazol-5-yl)piperidin-4-yl)methanone] showed an IC50 (P. falciparum 3D7) of 600 ± 90 nM.
For O=C(C1CCN(c2nnnn2-c2ccc(N3CCCC3)cc2)CC1)N1CCCc2c(Cl)cccc21 [Compound 33], the IC50 (P. falciparum 3D7) was 110 ± 10 nM and the microsomal CLint at 1 µM [1] was over 400 µL/min/mg.
For COc1ccc(-n2nnnc2N2CCC(C(=O)N3CCOc4c(Cl)cccc43)CC2)cc1 [Compound 32], the IC50 (P. falciparum 3D7) was 3600 ± 1200 nM and the microsomal CLint at 1 µM [1] was 78 µL/min/mg.
